ChEMBL document CHEMBL1649175, “Lack of a clinically important effect of moderate hepatic insufficiency and severe renal insufficiency on raltegravir pharmacokinetics” (Antimicrob Agents Chemother, 2009)

Tests used:
[1] = Terminal half life in patient with hepatic insufficiency at 400 mg, po administered as single dose; format: ADME, organism-based; conditions: human, in vivo
How it was run: (§1)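 Single 400-mg oral raltegravir dose, fasted (stated for study II); patients and matched healthy controls. Plasma sampled at 0–72 h (to 96 h in hepatic study only), quantified by validated reverse-phase HPLC-MS/MS (LLOQ 2 ng/ml), converted to nM (MW 444.4). Profiles fit biexponentially (Gauss-Newton, Levenberg-Hartley; weighting 1/predicted concentration²); each phase t1/2 = ln(2)/rate constant.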

[2] = Cmax in patient with severe renal insufficiency at 400 mg, po administered as single dose; format: ADME, organism-based; design: dose 400 mg, route oral; conditions: human, in vivo
How it was run: (§2)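 Single 400-mg oral dose given fasted (fasting stated for the renal study). Assay: validated reverse-phase HPLC-MS/MS, LLOQ 2 ng/ml, range 2 to 1,000 ng/ml. AUC0-∞ = AUC0-last by linear/log trapezoid plus extrapolation. Cmax is read from the data. C12 is the nominal 12-h concentration. Values converted to nM (MW 444.4).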

[3] = Terminal half life in patient with severe renal insufficiency at 400 mg, po administered as single dose; format: ADME, organism-based; conditions: human, in vivo; how it was run: as §1
Homo sapiens [4] = assay: Ratio of Cmax in patient with hepatic insufficiency to Cmax in healthy human at 400 mg, po administered as single dose; format: ADME, organism-based; conditions: in vivo
How it was run: (§3)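 Single 400-mg oral raltegravir dose to patients (moderate hepatic or severe renal insufficiency) and matched healthy controls; plasma raltegravir measured by HPLC-MS/MS. Cmax read by inspection, ln-transformed. Geometric mean ratio (patient/healthy) with 90% CI from ANCOVA least-squares means: population and sex fixed effects, age and BMI covariates.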

[5] = Renal clearance in patient with severe renal insufficiency at 400 mg, po administered as single dose; format: ADME, organism-based, Kidney; conditions: human, in vivo, read-out: CL_renal
How it was run: (§4)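 Renal study, 10 patients plus 10 matched controls. Urine collected predose and at 0–4, 4–8, 8–12 and 12–24 h after a fasted 400-mg oral dose. Urine diluted and injected directly for HPLC-MS/MS (LLOQ 0.25 µg/ml, range 0.25–25 µg/ml). fe = total amount excreted unchanged ÷ dose × 100%. CLR = […] ÷ plasma AUC0-24.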

Homo sapiens [6] = assay: Ratio of Cmax in patient with severe renal insufficiency to Cmax in healthy human at 400 mg, po administered as single dose; format: ADME, organism-based; conditions: in vivo; how it was run: as §3
[7] = Primary phase half life in healthy human at 400 mg, po administered as single dose; format: ADME, organism-based; conditions: in vivo; how it was run: as §1
[8] = Tmax in patient with hepatic insufficiency at 400 mg, po administered as single dose; format: ADME, organism-based; conditions: human, in vivo
How it was run: (§5)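 Tmax is taken by inspection of the plasma concentration data, using nominal sampling times. Single 400-mg oral dose; plasma sampled from 0 to 72 h, or to 96 h in the hepatic study. Raltegravir is measured by validated reverse-phase HPLC-MS/MS (LLOQ 2 ng/ml).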

[9] = Renal clearance in healthy human at 400 mg, po administered as single dose; format: ADME, organism-based, Kidney; conditions: in vivo, read-out: CL_renal; how it was run: as §4
[10] = AUC (0 to infinity) in patient with hepatic insufficiency at 400 mg, po administered as single dose; format: ADME, organism-based; design: dose 400 mg, route oral, time infinity; conditions: human, plasma; how it was run: as §2
[11] = AUC (0 to infinity) in patient with severe renal insufficiency at 400 mg, po administered as single dose; format: ADME, organism-based; design: dose 400 mg, route oral, time infinity; conditions: human, plasma; how it was run: as §2
[12] = Plasma concentration in healthy human at 400 mg, po administered as single dose measured at 12 hrs post dose; format: ADME, organism-based; conditions: read-out: Activity; how it was run: as §2
Homo sapiens [13] = assay: Drug level in patient with severe renal insufficiency assessed as recovery of unchanged drug at 400 mg, po administered as single dose; format: ADME, organism-based; conditions: in vivo; how it was run: as §4
Homo sapiens [14] = assay: Toxicity in human assessed as headache at 400 mg, po administered as single dose; format: organism-based; conditions: in vivo
How it was run: (§6)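 Safety assessed throughout each study by clinical and laboratory evaluations after a single 400-mg oral dose. Relatedness of adverse experiences to the drug was judged by the investigator.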

Homo sapiens [15] = assay: Ratio of plasma concentration in patient with hepatic insufficiency to plasma concentration in healthy human at 400 mg, po administered as single dose measured at 12 hrs post dose; format: ADME, organism-based; conditions: in vivo
How it was run: (§7)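 Geometric mean ratio, patients/matched healthy controls, for AUC0-∞, Cmax and C12 after a single 400-mg oral dose. Data are natural-log transformed. 90% CIs come from ANCOVA least-squares means, with population and sex as fixed effects and age and BMI as covariates, then exponentiated. n = 8 per group.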

[16] = Terminal half life in healthy human at 400 mg, po administered as single dose; format: ADME, organism-based; conditions: in vivo; how it was run: as §1
[17] = Cmax in healthy human at 400 mg, po administered as single dose; format: ADME, organism-based; design: dose 400 mg, route oral; conditions: in vivo; how it was run: as §2
[18] = Cmax in patient with hepatic insufficiency at 400 mg, po administered as single dose; format: ADME, organism-based; design: dose 400 mg, route oral; conditions: human, in vivo; how it was run: as §2
[19] = Plasma concentration in patient with hepatic insufficiency at 400 mg, po administered as single dose measured at 12 hrs post dose; format: ADME, organism-based; conditions: human, read-out: Activity; how it was run: as §2
[20] = AUC (0 to infinity) in healthy human at 400 mg, po administered as single dose; format: ADME, organism-based; design: dose 400 mg, route oral, time infinity; conditions: plasma; how it was run: as §2
[21] = Primary phase half life in patient with hepatic insufficiency at 400 mg, po administered as single dose; format: ADME, organism-based; conditions: human, in vivo; how it was run: as §1
Homo sapiens [22] = assay: Ratio of plasma concentration in patient with hepatic insufficiency to plasma concentration in healthy human at 400 mg, po administered as single dose; format: ADME, organism-based; conditions: in vivo; how it was run: as §7
[23] = Tmax in patient with severe renal insufficiency at 400 mg, po administered as single dose; format: ADME, organism-based; conditions: human, in vivo; how it was run: as §5
[24] = Plasma concentration in patient with severe renal insufficiency at 400 mg, po administered as single dose measured at 12 hrs post dose; format: ADME, organism-based; conditions: human, read-out: Activity; how it was run: as §2
Homo sapiens [25] = assay: Toxicity in human assessed as mouth ulceration at 400 mg, po administered as single dose; format: organism-based; conditions: in vivo; how it was run: as §6
[26] = Primary phase half life in patient with severe renal insufficiency at 400 mg, po administered as single dose; format: ADME, organism-based; conditions: human, in vivo; how it was run: as §1

For `Cc1nnc(C(=O)NC(C)(C)c2nc(C(=O)NCc3ccc(F)cc3)c(O)c(=O)n2C)o1` [RALTEGRAVIR], the half-life [1] was 7 h, the Cmax [2] was 3850 nM and the half-life [3] was 17.2 h. The Cmax (Ratio) (Homo sapiens [4]) was 0.63, the CL renal [5] was 2.7 mL/min and the Cmax (Ratio) (Homo sapiens [6]) was 0.68. For the same compound, the half-life [7] was 1.1 h, the Tmax [8] was 2.5 h and the CL renal [9] was 31.5 mL/min. The AUC(0-inf) [10] was 17.7 µM·h, the AUC(0-inf) [11] was 16.8 µM·h and the concentration at 12 h [12] was 106 nM. For the same compound, the “fold change (FC)” value (Homo sapiens [13]) was 0.5, the Activity (Homo sapiens [14]) was “Toxic” and the Activity (Homo sapiens [15]) was 1.26 nM. It also gave a half-life [16] of 9.3 h, a Cmax [17] of 5680 nM and a Cmax [18] of 4410 nM. The concentration at 12 h [19] was 143 nM, the AUC(0-inf) [20] was 19.7 µM·h and the half-life [21] was 1.49 h. For the same compound, the Activity (Homo sapiens [22]) was 1.26 nM, the Tmax [23] was 3.5 h and the concentration at 12 h [24] was 135 nM. For the same compound, the Activity (Homo sapiens [25]) was “Toxic” and the half-life [26] was 1.38 h.
